Test results: ChEMBL document CHEMBL1125007 (J Med Chem, 1990)

What was measured:
CHO-AA8 = assay: Cytotoxicity against AA8 cell line; type: functional, cell-based; details: Cricetulus griseus
Method in brief: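 AA8 Chinese hamster ovary cells kept in log phase in Alpha MEM with 10% fetal calf serum. Drug was applied in 96-well microcultures for 18 h, then removed by three washes with fresh medium. Cells grew a further 72 h before cell density was read by methylene blue staining. IC50 is the nominal concentration cutting density to 50% of controls, with eight controls per plate.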

[1] = Relative lipophilicity; type: physicochemical; details: octanol/water
Method in brief: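 Relative lipophilicity of the side-chain fragment -NH(CH2)nX-, calculated from substituent fragment values.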

P388 [2] = assay: Optimal dose (i.p.) given after inoculation with wild type 10 E 6 P388/W leukemia cell lines, measured on day 1; type: functional, Mus musculus
Method in brief: (§1)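 Single intraperitoneal dose given in 0.1 or 0.2 mL of 30% v/v ethanol-water on day 1 after intraperitoneal inoculation of 10^6 P388 leukemia cells. ILS is the percent increase in lifespan of treated tumor-bearing animals at that optimal dose.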

P388 [3] = assay: Increase in life span of the drug treated animals against P388 leukemia when treated at a optimal dose of 26 mg/kg; type: functional; details: Mus musculus; method in brief: as §1
P388 [4] = assay: Cytotoxicity against P388 leukemia cell line; type: functional, cell-based; details: Mus musculus
Method in brief: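 P388 murine leukemia cells kept in log phase in RPMI 1640 with 10% fetal calf serum. Drug was present in 96-well microcultures for the whole 72 h growth period. Final cell density was read by a slightly modified MTT method. IC50 is the nominal concentration cutting density to 50% of controls, with eight control cultures per plate.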

UV4 (Cricetulus griseus) = assay: Relative cytotoxic potency given as Hypersensitivity ratio of (IC50 for AA8 cell line) to (IC50 for UV4 cell line)
P388 [5] = assay: Increase in life span of the drug treated animals against P388 leukemia when treated at a optimal dose of 8.9 mg/kg; type: functional; details: Mus musculus; method in brief: as §1
P388 [6] = assay: Increase in life span of the drug treated animals against P388 leukemia when treated at a optimal dose of 45 mg/kg; type: functional; details: Mus musculus; method in brief: as §1
[7] = Rate constant for alkylation of 4-(4-nitrobenzyl)pyridine; type: ADME
[8] = Rate constant for hydrolysis in aqueous acetone.; type: ADME; parameters: scale not given here; details: buffer
Nucleic Acid [9] = assay: DNA crosslinking ability at a concentration of 0.2 uM determined after Agarose gel electrophoresis run for 24 hr; + indicates Significant crosslinking; type: functional
Nucleic Acid [10] = assay: pBR322/DHFR26 DNA crosslinking ability at a concentration of 0.02 uM determined after Agarose gel electrophoresis run for 4 hr; +/- indicates Slight crosslinking; type: functional
Nucleic Acid [11] = assay: pBR322/DHFR26 DNA crosslinking ability at a concentration of 0.2 uM determined after Agarose gel electrophoresis run for 4 hr; + indicates Significant crosslinking; type: functional
P388 [12] = assay: Increase in life span of the drug treated animals against P388 leukemia when treated at a optimal dose of 30 mg/kg; type: functional; details: Mus musculus; method in brief: as §1
P388 [13] = assay: Increase in life span of the drug treated animals against P388 leukemia when treated at a optimal dose of 65 mg/kg; type: functional; details: Mus musculus; method in brief: as §1
P388 [14] = assay: Increase in life span of the drug treated animals against P388 leukemia when treated at a optimal dose of 13.3 mg/kg; type: functional; details: Mus musculus; method in brief: as §1
Nucleic Acid [15] = assay: DNA crosslinking ability at a concentration of 0.2 uM determined after Agarose gel electrophoresis run for 24 hr; ++ indicates extensive crosslinking; type: functional
Nucleic Acid [16] = assay: pBR322/DHFR26 DNA crosslinking ability at a concentration of 0.02 uM determined after Agarose gel electrophoresis run for 4 hr; + indicates Significant crosslinking; type: functional
Nucleic Acid [17] = assay: pBR322/DHFR26 DNA crosslinking ability at a concentration of 0.2 uM determined after Agarose gel electrophoresis run for 4 hr; ++ extensive Significant crosslinking; type: functional
P388 [18] = assay: Increase in life span of the drug treated animals against P388 leukemia when treated at a optimal dose of 65 mg/kg; No activity at all doses; type: functional, organism-based; parameters: dose 65 mg/kg; details: Mus musculus; method in brief: as §1

Row | SMILES | IC50 (CHO-AA8) [µM] | Relative lipophilicity [1] | OD (P388 [2]) [mg/kg] | IC50 (P388 [4]) [µM] | HF (UV4 (Cricetulus griseus)) | further results
1 | Cl.ClCCN(CCCl)c1ccc(SCCCCNc2c3ccccc3nc3ccccc23)cc1 | 1.37 | 1.22 | 26 | 0.49 | 21 | ILS at 26 mg/kg (P388 [3]): 48%
2 | O=S(=O)(CCCCCNc1c2ccccc2nc2ccccc12)c1ccc(N(CCCl)CCCl)cc1 | – | -0.38 | – | 0.75 | 1 | –
3 | Cl.Cl.Cl.Cl.ClCCN(CCCl)c1ccc(OCCCNc2c3ccccc3nc3ccccc23)cc1 | 0.38 | 0.26 | 8.9 | 0.047 | 54 | ILS at 8.9 mg/kg (P388 [5]): 27%
4 | ClCCN(CCCl)c1ccc(OCCCCNc2c3ccccc3nc3ccccc23)cc1 | 0.28 | 0.64 | 45 | 0.063 | 55 | ILS at 45 mg/kg (P388 [6]): 47%
5 | Cl.Cl.Cl.Cl.ClCCN(CCCl)c1ccc(CCCCNc2c3ccccc3nc3ccccc23)cc1 | 0.44 | 1.21 | 45 | 0.086 | 36 | KNBP [7]: 225000 s⁻¹; KH [8]: 20600 s⁻¹; ILS at 45 mg/kg (P388 [6]): 52%; DNA crosslinking (Nucleic Acid [9]): Significant crosslinking; DNA crosslinking (Nucleic Acid [10]): +/-; DNA crosslinking (Nucleic Acid [11]): Significant crosslinking
6 | Cl.ClCCN(CCCl)c1ccc(OCCNc2c3ccccc3nc3ccccc23)cc1 | 0.27 | -0.02 | 30 | 0.072 | 54 | ILS at 30 mg/kg (P388 [12]): 42%
7 | Cl.Cl.Cl.Cl.ClCCN(CCCl)c1ccc(SCCNc2c3ccccc3nc3ccccc23)cc1 | 1.2 | 0.42 | 65 | 0.372 | 24 | ILS at 65 mg/kg (P388 [13]): 37%
8 | ClCCN(CCCl)c1ccc(OCCCCCNc2c3ccccc3nc3ccccc23)cc1 | – | 1.18 | – | 0.05 | 46 | DNA crosslinking (Nucleic Acid [9]): Significant crosslinking
9 | Cl.Cl.Cl.Cl.ClCCN(CCCl)c1ccc(SCCCNc2c3ccccc3nc3ccccc23)cc1 | 1.1 | 0.79 | 13.3 | 0.36 | 18 | ILS at 13.3 mg/kg (P388 [14]): 38%
10 | Cl.Cl.Cl.Cl.ClCCN(CCCl)c1ccc(CCCCCNc2c3ccccc3nc3ccccc23)cc1 | 0.31 | 1.75 | 45 | 0.082 | 59 | KNBP [7]: 144000 s⁻¹; KH [8]: 32000 s⁻¹; ILS at 45 mg/kg (P388 [6]): 58%; DNA crosslinking (Nucleic Acid [15]): extensive crosslinking; DNA crosslinking (Nucleic Acid [16]): extensive crosslinking; DNA crosslinking (Nucleic Acid [17]): extensive crosslinking
11 | O=C(O)CCCc1ccc(N(CCCl)CCCl)cc1 [CHLORAMBUCIL] | – | – | – | 7.5 | 58 | –
12 | ClCCN(CCCl)c1ccc(CCCCCCNc2c3ccccc3nc3ccccc23)cc1 | – | 2.29 | – | 0.136 | 36 | KNBP [7]: 157000 s⁻¹; KH [8]: 33900 s⁻¹; DNA crosslinking (Nucleic Acid [9]): Significant crosslinking; DNA crosslinking (Nucleic Acid [16]): Significant crosslinking; DNA crosslinking (Nucleic Acid [11]): Significant crosslinking
13 | ClCCN(CCCl)c1ccc(SCCCCCNc2c3ccccc3nc3ccccc23)cc1 | – | 1.76 | – | 0.38 | 19 | –
14 | Cl.Cl.Cl.Cl.ClCCN(CCCl)c1ccc(CCCNc2c3ccccc3nc3ccccc23)cc1 | 0.31 | 0.67 | 45 | 0.061 | 43 | KNBP [7]: 146000 s⁻¹; KH [8]: 14500 s⁻¹; ILS at 45 mg/kg (P388 [6]): 25%; DNA crosslinking (Nucleic Acid [9]): Significant crosslinking; DNA crosslinking (Nucleic Acid [10]): +/-; DNA crosslinking (Nucleic Acid [11]): Significant crosslinking
15 | Cl.O=S(=O)(CCNc1c2ccccc2nc2ccccc12)c1ccc(N(CCCl)CCCl)cc1 | 18.3 | -1.17 | 65 | 2.3 | 3.3 | ILS (P388 [18]): No activity
16 | Cl.O=S(=O)(CCCCNc1c2ccccc2nc2ccccc12)c1ccc(N(CCCl)CCCl)cc1 | 1.7 | -0.92 | 30 | 1.9 | 1.4 | ILS (P388 [18]): No activity
17 | Cl.O=S(=O)(CCCNc1c2ccccc2nc2ccccc12)c1ccc(N(CCCl)CCCl)cc1 | 9.8 | -1.14 | 45 | 2.6 | 5.1 | ILS (P388 [18]): No activity
